Only some compounds are listed: those with a hit (about 2% of all), similar ones and a draw of the others.
Xi reactivation: activators of inactive X chromosome reactivation, primary screen, imaging, XiGFP fibroblasts, GFP high-content imaging, set 2; XiGFP mouse fibroblasts, % GFP-positive cells imaging, 3 d; cells co-treated with 5-aza-dC sensitizer; scaled so ellipticine positive control = 100%; activation, % at 7.58 µM; AID 743238, 2013; 360,000 tested, 0.055% active;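 active means mean normalized replicate activation at least 10% and every replicate at or above 10%; inconclusive means only one of the two criteria met; inactive means mean below 10% and not all replicates reach 10%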;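 further: 0% = median of on-plate neutral control wells and 100% = ellipticine 6 µM median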
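Material: SV40-immortalized XiGFP fibroblast cells, line 68-5-11 | Buffer or medium: DMEM containing 5-aza-dC | Dosing: One concentration, pinned | Times: 3 d treatment, 15 min room-temperature fixation | Controls: Ellipticine 6 µM positive control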
S100A4 inh HTS: inhibitors of S100A4-myosin IIA peptide binding, primary screen, biochemical, fluorescence polarization, TAMRA-MyoIIA peptide; 360,000 tested, 0.14% active; AID 652163, 2013; inhibition, % at 10.7 µM; Protein S100-A4 (Homo sapiens), P26447;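 active means mean inhibition of at least 70% across replicates, with every replicate also reaching that level; inconclusive means mean inhibition reaches 70% but some replicates fall short; inactive means mean inhibition below 70%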
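System – human S100A4 monomer protein, biochemical binding assay · Buffer or medium – Calcium-containing HEPES buffer, pH 7.2 · Timing – 5 min between mix addition and reading · Also added – TAMRA-labelled myosin IIA heavy-chain peptide probe, 5 nM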
E-sel inducer: E-selectin induction in HUVECs, primary screen, imaging, HUVEC, immunofluorescence imaging, single point; P16581; normalized: neutral wells 0, TNF-alpha wells 100; activation, % at 7.58 µM; 260,000 tested, 0.37% active; AID 686992, 2013;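 active means mean E-selectin-positive cell signal at least 10% of the positive control, reached in at least 60% of replicates, without over 20% cell loss; inconclusive means no rule given, readout overlaps actives, possibly toxicity-flagged; inactive means the rest, including those meeting only one limit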
Target sequence (P16581 whole entry, looked up): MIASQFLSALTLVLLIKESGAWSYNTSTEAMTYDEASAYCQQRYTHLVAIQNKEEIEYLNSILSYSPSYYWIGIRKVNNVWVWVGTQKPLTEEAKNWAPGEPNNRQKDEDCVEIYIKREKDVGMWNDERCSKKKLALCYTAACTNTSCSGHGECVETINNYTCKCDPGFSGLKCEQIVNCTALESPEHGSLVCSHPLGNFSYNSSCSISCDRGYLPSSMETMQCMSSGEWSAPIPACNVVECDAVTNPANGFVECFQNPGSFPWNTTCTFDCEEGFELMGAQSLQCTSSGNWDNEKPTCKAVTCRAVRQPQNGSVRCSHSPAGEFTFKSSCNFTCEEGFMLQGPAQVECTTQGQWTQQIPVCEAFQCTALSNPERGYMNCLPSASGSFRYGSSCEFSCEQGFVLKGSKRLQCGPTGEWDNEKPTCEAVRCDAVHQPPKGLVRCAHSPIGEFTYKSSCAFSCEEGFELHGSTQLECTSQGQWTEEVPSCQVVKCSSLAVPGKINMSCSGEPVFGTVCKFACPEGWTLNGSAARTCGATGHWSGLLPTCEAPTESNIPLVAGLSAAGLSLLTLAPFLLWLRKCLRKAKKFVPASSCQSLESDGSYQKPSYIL
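Read-out: % PE-positive cells | Test system: HUVEC | Doses: One compound dose added by pin transfer | Buffer or medium: EGM-2 over gelatin coat | Signal: Immunofluorescence imaging | Benchmarks: TNF-alpha, DMSO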
DENV2 CPE rescue: inhibitors of DENV2 cytopathic effect, primary screen, cell-based, plate reader, single concentration; DENV2-infected cells, cytopathic effect rescue; CPE inhibition, % at 9.99 µM; 350,000 tested, 1.7% active; in the data active means CPE inhibition above about 20%, passing the limit was not always enough; inconclusive means no clear call, values can overlap the other calls; tested in BHK-21 cells;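 further: 0% = median of neutral control wells and 100% = median of positive control wells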
* hit, by the source's call; ? = inconclusive; · = no result shown; ! = a repeat was not active.

SMILES | Xi reactivation | S100A4 inh HTS | E-sel inducer | DENV2 CPE rescue
CC(C)c1ccc(NC(=O)Nc2nc(C(C)N)cs2)cc1 (stereo not drawn) | 0 | -5 | 0 | -10
CCCCCC(=O)N1C[C@H](n2cc(COC(=O)c3ccccc3)nn2)[C@@H](O)C[C@@H]1c1ccc(C)cc1 | 0 | -12 | 0 | -15
O=C(Cc1cccnc1)N1CC[C@H]2[C@H](CO)Nc3ccc(C#Cc4cccc(F)c4)cc3[C@H]21 | 0 | 39 | 1 | 62*
OCC1OCOC2C(CO)OCOC12 (stereo not drawn) | · | 6 | · | 123*
COc1ccc(S(=O)(=O)N[C@@H]2CC[C@H](CCNC(=O)Cc3ccccn3)O[C@H]2CO)cc1 | 1 | -13 | 0 | 13
COc1cc(C(=O)Nc2sc3c(c2C(=O)O)CCC3)cc(OC)c1OC | 0 | 3 | · | -5
C[C@@H]1CCCCO[C@H](CN(C)C(=O)Nc2ccc(C(F)(F)F)cc2)[C@@H](C)CN([C@@H](C)CO)C(=O)c2cc(NS(=O)(=O)c3ccc(F)cc3)ccc2O1 | 0 | 20 | · | -3
Cc1ccc(S(=O)(=O)N(C)C)cc1NC(=O)c1cc(S(=O)(=O)N2CCCCC2)ccc1N1CCOCC1 | 0 | -4 | · | 23*
CO[C@@H]1CN(C)C(=O)c2ccc(NC(=O)c3ccc(F)cc3)cc2OC[C@H](C)N(C(=O)CC2CC2)C[C@H]1C | 0 | 117* | 0 | 0
COc1ccc2c3c(n(C)c2c1)[C@@H](CO)N(C(=O)Nc1ccc(F)cc1)CC31CN(S(=O)(=O)c2cccs2)C1 | 1 | · | 0 | 46*
COCCNC(=O)C[C@@H]1C[C@H]2c3cc(NC(=O)C4CCOCC4)ccc3O[C@H]2[C@H](CO)O1 | 0 | 3 | 0 | 24*
O=C(C1CCCCC1)N1CC[C@@H]2[C@H](CO)Nc3ccc(C#Cc4ccc(F)cc4)cc3[C@@H]21 | 0 | -23 | 22 | 5
C[C@@H]1CN([C@H](C)CO)C(=O)c2cc(NC(=O)Nc3ccc(C(F)(F)F)cc3)ccc2O[C@H]1CN(C)Cc1ccncc1 | 0 | 2 | · | 33*
CC1CCc2nc3ccc(S(=O)(=O)N4CCC(C(=O)NC5CCCC5)CC4)cc3c(C(=O)O)c2C1 (stereo not drawn) | 0 | -13 | 93* | ?
CCCNC(=O)N1C[C@H](O)COC[C@@H]2O[C@@H](CC(=O)N3CCOCC3)CC[C@H]21 | 0 | 7 | 0 | 108*
CC(C)(C)[S@](=O)N1Cc2cc(C(=O)N3CCCCC3)nc(-c3cccc(C4=CCCC4)c3)c2[C@@H]1CCO | 0 | -49 | 1 | 26*
Cn1ccc2c(-c3cccc(C=O)c3)cc3c(c21)C1CCC3O1 (stereo not drawn) | · | -2 | -1 | 50*
C[C@@H]1CCCCO[C@H](CN(C)C(=O)NC2CCCCC2)[C@@H](C)CN([C@H](C)CO)C(=O)c2cc(NC(=O)Nc3ccc(C(F)(F)F)cc3)ccc2O1 | 0 | -9 | 0 | -3
CC=Cc1ccc2n(c1=O)C[C@H]1[C@H](CO)[C@@H](C(=O)N3CCCCC3)N(C(=O)CC3CC3)[C@@H]21 (mixture of isomers) | 0 | -12 | 0 | 12
Cc1ccc(-n2ncc3c(=O)[nH]c(SCC(=O)N4CCCC4)nc32)cc1C | 0 | 0 | -1 | 63*
CO[C@H]1CN(C)C(=O)c2ccc(NC(C)=O)cc2OC[C@@H](C)N(Cc2ccccn2)C[C@@H]1C | 0 | -1 | 0 | 17
Cc1ccccc1N=C1Nc2ccccc2N[C@]12C[C@H]1CCC(=O)N3CC[C@@H](C2)[C@@H]13 | 0 | 4 | 0 | 148*
COc1ccc(S(=O)(=O)N2CCCOC2CNC(=O)C(=O)NCc2ccccc2F)cc1C (stereo not drawn) | 0 | -4 | 0 | -1
COc1ccc(CCN2CC(C(=O)N(C)CCn3nc(C)cc3C)CCC2=O)cc1 (stereo not drawn) | 0 | 1 | · | 0
C[C@H](O)C#Cc1ccc([C@H]2[C@@H](CO)N3CCCCN(CC4CC4)C[C@H]23)cc1 | 0 | 45 | 0 | 23*
SMILES | Xi reactivation | S100A4 inh HTS | E-sel inducer | DENV2 CPE rescue
CN(C)c1ccc(-c2nc3cc(N)ccc3o2)cc1 | 0 | 0 | 3 | ?
C[C@@H]1CCCCO[C@@H](CN(C)C(=O)C2CCCCC2)[C@H](C)CN([C@@H](C)CO)C(=O)c2cc(NC(=O)Nc3ccc(F)cc3)ccc2O1 | 0 | 6 | 0 | 25*
CCCCC1=CC2=CC(=O)C(C)(OC(=O)CC)C(=O)C2=CN1CCc1c[nH]c2ccccc12 (stereo not drawn) | 1 | -4 | 0 | 20*
Cn1c(SCC(=O)NNC(=O)Cc2ccccc2)nnc1-c1ccc(Cl)cc1 | · | · | -2 | ·
COc1ccccc1CN1CC(C(=O)N(C)Cc2[nH]c3ccccc3c2C)CCC1=O (stereo not drawn) | 0 | 9 | 119* | -7
COc1ccc(C=O)cc1COc1ccc([N+](=O)[O-])c(C)c1 | 0 | 6 | 369* | -3
Cc1ccccc1NC(=O)C1CCN(S(=O)(=O)c2ccc3c(c2)NC(=O)C(C)S3)CC1 (stereo not drawn) | 0 | 111* | · | -1
O=C(c1ccccc1)N1CC2(C1)[C@@H](c1ccccc1)[C@@H](CO)N2Cc1cc(F)ccc1F | 0 | -8 | 0 | -4
COc1ccc(OC)c(C(=O)COC(=O)CN2C(=O)NC3(CCCCC3C)C2=O)c1 (stereo not drawn) | 0 | -5 | -2 | 3
COc1ccc(NC(=O)Nc2ccc3c(c2)CC(=O)N([C@H](C)CO)C[C@@H](C)[C@@H](CN(C)S(=O)(=O)c2ccc(OC)cc2)O3)cc1 | 0 | 3 | 0 | 40*
O=C(CC1CC1)N1CC2(C1)[C@H](c1ccccc1)[C@@H](CO)N2S(=O)(=O)Cc1ccccc1 | 0 | 10 | 0 | -1
O=c1[nH]c2cc([N+](=O)[O-])c(NCCO)c([N+](=O)[O-])c2[nH]1 | 0 | -27 | · | 0
C[C@H]1CN([C@@H](C)CO)C(=O)c2cccc(NC(=O)C3CCOCC3)c2O[C@H]1CN(C)C(=O)Nc1ccc2c(c1)OCO2 | 0 | 3 | 0 | 37*
C[C@H](CO)N1C[C@H](C)[C@@H](CN(C)Cc2ccccc2)Oc2c(NS(C)(=O)=O)cccc2C1=O | -1 | -5 | 0 | 39*!
Cc1cccc(C(C#N)c2ccc(Cl)nn2)c1 (stereo not drawn) | 0 | 1 | · | -3
COc1ccc(CCNC(=O)CSCc2ccc([N+](=O)[O-])cc2)cc1 | 0 | · | 0 | ·
CNC[C@@H]1Oc2ccc(NS(=O)(=O)c3ccc(Cl)cc3)cc2CC(=O)N([C@@H](C)CO)C[C@@H]1C | -1 | -2 | 0 | 41*
C[C@@H]1CN([C@H](C)CO)C(=O)c2cc(NS(=O)(=O)c3cn(C)cn3)ccc2O[C@H]1CN(C)Cc1ccccc1 | 0 | 10 | 0 | 21*
